# Results as given in ChEMBL document CHEMBL1127802, “Selective inhibitors of monoamine oxidase. 2. Arylamide SAR” (J Med Chem, 1994).
# How the values were obtained:
# [1] = molecular target: T1, MAO A (monoamine oxidase A) (Rattus norvegicus, UniProt P21396); experiment: (§1) Inhibitory activity against monoamine oxidase A (MAO A) from rat brain using a radiometric procedure with [3H]5-HT at 10 uM; conditions: rat brain monoamine oxidase A preparation, probe [3H]5-HT
# T1 sequence (P21396 whole entry): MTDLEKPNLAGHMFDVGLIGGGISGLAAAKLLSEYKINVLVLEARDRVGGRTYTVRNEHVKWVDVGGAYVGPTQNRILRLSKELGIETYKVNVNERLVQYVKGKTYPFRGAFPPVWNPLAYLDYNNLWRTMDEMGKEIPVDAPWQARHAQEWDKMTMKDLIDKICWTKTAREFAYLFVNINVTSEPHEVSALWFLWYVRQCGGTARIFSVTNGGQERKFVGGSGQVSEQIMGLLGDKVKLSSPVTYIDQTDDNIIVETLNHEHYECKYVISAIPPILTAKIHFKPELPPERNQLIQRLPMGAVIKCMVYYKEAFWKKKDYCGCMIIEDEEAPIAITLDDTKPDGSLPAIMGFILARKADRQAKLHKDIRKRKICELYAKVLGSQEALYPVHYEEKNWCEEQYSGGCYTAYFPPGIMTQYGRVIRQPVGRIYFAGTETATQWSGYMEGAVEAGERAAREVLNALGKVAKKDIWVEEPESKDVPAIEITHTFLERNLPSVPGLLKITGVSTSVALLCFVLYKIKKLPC
# Procedure, shortened: (§2)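 Rat brain mitochondrial MAO extract was preincubated with or without inhibitor for 15 min at 37 °C in 50 mM potassium phosphate, pH 7.4. […] Blanks contained 2 mM pargyline. Reactions were stopped with HCl, products extracted into ethyl acetate/toluene and counted by scintillation. Triplicates were averaged as % inhibition, and IC50 was taken from % inhibition vs log concentration.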
# [2] = molecular target: T2, MAO B (monoamine oxidase B) (Rattus norvegicus, UniProt P19643); experiment: (§3) Inhibitory activity against monoamine oxidase B (MAO B) from rat brain using a radiometric procedure with [14C]phenylethylamine at 10 uM; conditions: rat brain monoamine oxidase B preparation, probe [14C]phenylethylamine
# T2 sequence (P19643 whole entry): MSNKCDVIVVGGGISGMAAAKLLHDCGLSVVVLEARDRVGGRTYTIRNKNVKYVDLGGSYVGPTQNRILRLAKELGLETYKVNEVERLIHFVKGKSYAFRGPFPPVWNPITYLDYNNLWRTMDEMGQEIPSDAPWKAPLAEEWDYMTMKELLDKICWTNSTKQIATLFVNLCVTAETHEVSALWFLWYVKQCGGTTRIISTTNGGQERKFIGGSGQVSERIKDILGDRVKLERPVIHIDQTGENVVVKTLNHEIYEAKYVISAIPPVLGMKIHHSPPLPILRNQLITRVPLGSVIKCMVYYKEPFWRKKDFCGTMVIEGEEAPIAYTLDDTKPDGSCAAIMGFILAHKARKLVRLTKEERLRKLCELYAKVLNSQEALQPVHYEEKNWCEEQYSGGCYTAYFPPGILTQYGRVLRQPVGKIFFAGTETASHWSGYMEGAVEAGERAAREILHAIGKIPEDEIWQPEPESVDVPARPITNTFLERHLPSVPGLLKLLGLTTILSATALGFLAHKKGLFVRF
# Procedure, shortened: (§4)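 Rat brain mitochondrial MAO extract was preincubated ± inhibitor for 15 min at 37 °C in 50 mM potassium phosphate, pH 7.4. […] Pargyline (2 mM) defined blanks. Acid stop, ethyl acetate/toluene extraction and scintillation counting followed. Triplicate means gave % inhibition, and IC50 was extrapolated from % inhibition vs log concentration plots.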
# [3] = molecular target: T3, Amine oxidase [flavin-containing] A (Rattus norvegicus, UniProt P21396); experiment: Inhibitory activity against monoamine oxidase A (MAO A) from rat brain using a radiometric procedure with [3H]5-HT; procedure, shortened: as §2
# T3 sequence (P21396 whole entry): T1 sequence (P21396 whole entry)
# [4] = molecular target: T2, MAO B (monoamine oxidase B); experiment: Inhibitory activity against monoamine oxidase B (MAO B) from rat brain using a radiometric procedure with [14C]- phenethylamine at 1 uM; conditions: rat brain monoamine oxidase B preparation, probe [14C]-phenethylamine; procedure, shortened: as §4
# [5] = molecular target: T1, MAO A (monoamine oxidase A); experiment: Inhibitory activity against monoamine oxidase A (MAO A) from rat brain using a radiometric procedure with [3H]- serotonin at 1 uM; conditions: rat brain monoamine oxidase A preparation, probe [3H]-serotonin; procedure, shortened: as §2
# [6] = molecular target: T1, MAO A (monoamine oxidase A); experiment: (§5) Inhibitory activity against monoamine oxidase A (MAO A) from rat brain using a radiometric procedure with [3H]5-HT at 1 uM; conditions: rat brain monoamine oxidase A preparation, probe [3H]5-HT; procedure, shortened: as §2
# [7] = molecular target: T2, MAO B (monoamine oxidase B); experiment: (§6) Inhibitory activity against monoamine oxidase B (MAO B) from rat brain using a radiometric procedure with [14C]phenylethylamine at 1 uM; conditions: rat brain monoamine oxidase B preparation, probe [14C]phenylethylamine; procedure, shortened: as §4
# [8] = molecular target: T3, Amine oxidase [flavin-containing] A; experiment: Inhibitory activity against monoamine oxidase A (MAO A) from rat brain using a radiometric procedure with [3H]- serotonin.; procedure, shortened: as §2
# [9] = molecular target: T2, MAO B (monoamine oxidase B); experiment: Inhibitory activity against monoamine oxidase B (MAO B) from rat brain using a radiometric procedure with [14C]- phenethylamine atb 10 uM; conditions: rat brain monoamine oxidase B preparation, probe [14C]-phenethylamine
# Procedure, shortened: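 Rat brain mitochondrial MAO extract preincubated ± inhibitor 15 min at 37 °C in 50 mM potassium phosphate pH 7.4. […] Blanks contained 2 mM pargyline. Stopped with HCl, products extracted into ethyl acetate/toluene, scintillation counted. Triplicates. IC50 from mean % inhibition vs log concentration plot.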
# [10] = molecular target: T2, MAO B (monoamine oxidase B); experiment: Inhibitory activity against monoamine oxidase B (MAO B) from rat brain using a radiometric procedure with [14C]- phenethylamine at 10 uM; conditions: rat brain monoamine oxidase B preparation, probe [14C]-phenethylamine; procedure, shortened: as §4
# [11] = molecular target: T3, Amine oxidase [flavin-containing] A; experiment: as §5; procedure, shortened: as §2
# [12] = molecular target: T4, Amine oxidase [flavin-containing] B (Rattus norvegicus, UniProt P19643); experiment: as §6; procedure, shortened: as §4
# T4 sequence (P19643 whole entry): T2 sequence (P19643 whole entry)
# [13] = molecular target: T3, Amine oxidase [flavin-containing] A; experiment: as §1; procedure, shortened: as §2
# [14] = molecular target: T4, Amine oxidase [flavin-containing] B; experiment: as §3; procedure, shortened: as §4
# [15] = molecular target: T2, MAO B (monoamine oxidase B); experiment: Inhibitory activity against monoamine oxidase B (MAO B) from rat brain using a radiometric procedure with [14C]phenylethylamine at 0.1 uM; conditions: rat brain monoamine oxidase B preparation, probe [14C]phenylethylamine; procedure, shortened: as §4
# [16] = molecular target: T1, MAO A (monoamine oxidase A); experiment: Inhibitory activity against monoamine oxidase A (MAO A) from rat brain using a radiometric procedure with [3H]- serotonin at 10 uM; conditions: rat brain monoamine oxidase A preparation, probe [3H]-serotonin; procedure, shortened: as §2
# [17] = molecular target: T4, Amine oxidase [flavin-containing] B; experiment: Inhibitory activity against monoamine oxidase B (MAO B) from rat brain using a radiometric procedure with [14C]- phenethylamine.; procedure, shortened: as §4
structure (smiles),measurement,setting,value
CC(=O)Nc1nc2cc(C)c(C)cc2[nH]1,inhibition,[1],50%
same,inhibition at 10 uM,[2],18%
O=CNc1ccc2c(c1)-c1ccccc1S2(=O)=O,IC50,[3],1000 nM
CC(=O)Nc1ccc2[nH]ccc2c1,inhibition at 1 µM,[4],0%
same,inhibition at 1 µM,[5],0%
CC(=O)Nc1ccc2c(c1)CCC2,inhibition,[6],13%
same,inhibition at 1 µM,[7],37%
CC(=O)Nc1ccc2c(c1)[nH]c1ccccc12,IC50,[8],43 nM
same,inhibition at 10 uM,[9],38%
CC(=O)Nc1ccc2[nH]c3ccccc3c2c1,inhibition at 10 µM,[10],37%
CC(=O)Nc1ccc2c(cnn2C(C)=O)c1,inhibition at 1 µM,[4],27%
same,inhibition at 1 µM,[5],4%
CC(=O)Nc1ccc2c(c1)N(C(C)=O)CC2,inhibition,[6],37%
same,inhibition at 1 µM,[7],-27%
CC(=O)Nc1ccc2[nH]c(C)c(C)c2c1,inhibition,[11],< 1%
same,inhibition,[12],42%
CC(=O)Nc1ccc2c(O)c3ccccc3nc2c1,inhibition,[6],72%
same,inhibition at 1 µM,[7],21%
CC(=O)Nc1ccc2c(c1)oc(=O)c1ccccc12,IC50,[8],40 nM
same,inhibition at 1 µM,[4],8%
NC(=O)Nc1ccccc1-c1ccccc1,inhibition,[1],22%
same,inhibition at 10 uM,[2],13%
CC(=O)Nc1ccc2c(c1)S(=O)(=O)c1ccccc1N2,inhibition,[13],74%
same,inhibition,[14],22%
CC(=O)Nc1ccc2c(c1)C(=O)c1ccccc1-2,IC50,[3],40 nM
same,inhibition at 1 µM,[7],3%
CC(=O)Nc1ccc2c(c1)C(=O)c1ccccc1S2(=O)=O,IC50,[3],120 nM
same,inhibition at 1 µM,[7],39%
CC(=O)Nc1nc2cc(C)c(C)cc2s1,inhibition,[1],54%
same,inhibition at 10 uM,[2],38%
CC(=O)Nc1ccc2c(c1)-c1ccccc1S2(=O)=O,IC50,[3],260 nM
same,inhibition at 1 µM,[7],13%
CC(=O)Nc1cc2c(ccc3ccccc32)oc1=O,inhibition at 1 µM,[4],12%
same,inhibition at 1 µM,[5],10%
CCC(=O)Nc1ccc2c(c1)-c1ccccc1S2(=O)=O,IC50,[3],1200 nM
CC(=O)Nc1ccc2c(c1)S(=O)(=O)c1ccccc1O2,IC50,[3],14 nM
same,inhibition at 0.1 µM,[15],0%
CC(=O)Nc1ccc2c3ccccc3n(C)c2c1,IC50,[3],30 nM
CC(=O)Nc1ccc(Nc2ccccc2)c(NC(C)=O)c1,inhibition at 10 µM,[16],4%
same,inhibition at 10 µM,[10],4%
CC(=O)Nc1ccc2c(c1)C(=O)c1cc([N+](=O)[O-])ccc1-2,IC50,[3],1300 nM
O=CNc1ccc2c(c1)[nH]c1ccccc12,IC50,[3],1100 nM
CC(=O)Nc1ccc2[nH]c(=O)c3ccccc3c2c1,inhibition,[6],0%
same,inhibition at 1 µM,[7],11%
Nc1ccc2c(c1)-c1ccccc1S2(=O)=O,IC50,[3],1000 nM
CC(=O)Nc1ccc2c(c1)S(=O)(=O)c1ccccc1N2C,inhibition,[6],60%
same,inhibition at 1 µM,[7],18%
CC(=O)Nc1nc2ccccc2[nH]1,inhibition,[1],8%
same,inhibition at 10 uM,[2],-2%
CC(=O)Nc1ccc2c(c1)C(=O)c1ccccc1C2=O,IC50,[8],160 nM
same,IC50,[17],3500 nM
